Read-outs that look alike come from different tables or passages of the source.

The values below come from publication PMC8245906 (Acta Pharmaceutica Sinica. B, 2021).

Series [1] can be described thus: Tissue distribution of GS-441524 and GS-443902 in CD-1 mice after oral dosing. Format: in vivo. Conditions: 20 mg/kg oral dose.
A short description of series [2]: Plasma stability in CD-1 mouse plasma. The series is classed as in vitro ADME, CD-1 mice. An outline of the steps: (§1)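 Test compound (1 µmol/L final) incubated in duplicate in pooled plasma diluted to 80% in 0.1 mol/L potassium phosphate, pH 7.4, at 37 °C. Aliquots taken at 0, 1, 3, 6 and 24 h, quenched with acetonitrile containing 0.1% formic acid, and centrifuged. Supernatant analysed by LC/MS/MS to derive plasma t1/2.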

Series [3] relates to SARS-CoV-2. To be noted: Calu-3 2B4 cells, cited from earlier work.
Series [4] deals with SARS-CoV-2. To be noted: read-out: EC50 against SARS-CoV-2; A549-hACE2 cells; cited from earlier work.
A short description of series [5]: Pharmacokinetics and oral bioavailability of GS-441524 in CD-1 mice. The series is classed as in vivo.
Series [6] concerns SARS-CoV-2. Conditions: Vero E6 cells, cited from earlier work.
Series [7] is described as follows: Microsomal stability in human liver microsomes. The series is classed as in vitro ADME. To be noted: for microsomal CLint at 1 μmol/L: human, liver microsomes, pH 7.4. An outline of the steps: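 Human liver microsomes (0.5 mg/mL protein) in 0.1 mol/L potassium phosphate, pH 7.4, 37 °C, with 1 mmol/L NADPH and 1 mmol/L MgCl₂, or without NADPH. Test compound at 1 µmol/L final. For CYP3A inhibition, cobicistat was pre-incubated 5 min before the compound. Sampled at 0–60 min and quenched with acidified acetonitrile. LC/MS/MS gave t1/2 and CLint; at least duplicate.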

A short description of series [8]: Plasma stability in human plasma. The series is classed as in vitro ADME. To be noted: 1 μmol/L, 80% plasma, 37 °C. In a few lines: as §1
For series [9], the system named is major CYP enzymes including 1A1, 1A2, 2B6, 2C8, 2C9, 2C19, 2D6, 3A4, or 3A5. To be noted: cited from earlier work.
Series [10] can be described thus: Microsomal stability in CD-1 mice liver microsomes. To be noted: for microsomal CLint at 1 μmol/L: CD-1, mouse, liver microsomes, pH 7.4. The series is classed as in vitro ADME. In a few lines: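 Mouse liver microsomes (0.5 mg/mL protein, final) in 0.1 mol/L potassium phosphate, pH 7.4, 37 °C, with 1 mmol/L NADPH and 1 mmol/L MgCl₂. Started by adding test compound (1 µmol/L final). A no-NADPH control was run in parallel. Sampled at 0, 5, 15, 30 and 60 min and quenched in acidified acetonitrile. LC/MS/MS gave t1/2 and CLint. At least duplicate independent assays.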
On the technique in general: Liver microsomes are vesicles of endoplasmic reticulum, rich in cytochrome P450 enzymes.

Another series deals with CYP 2C8, 2D6 and 3A4. Conditions: cited from earlier work.
The conditions of series [11]: human, after iv infusion of RDV, phase I; cited from earlier work.
The test system of another series is P-glycoprotein (P-gp). Conditions: cited from earlier work.
The mark [12] stands for this setting: read-out: EC50 against SARS-CoV-2.
The mark [13] stands for this setting: read-out: EC90 against SARS-CoV-2.
Setting [14] is: male, CD-1, mouse, plasma, iv, 5 mg/kg.
[15] abbreviates: male, CD-1, mouse, plasma, po, 10 mg/kg.

As to `N#C[C@@]1(c2ccc3c(N)ncnn23)O[C@H](CO)[C@@H](O)[C@H]1O` [GS-441524], the “Concentration in lung within the first 4 h” value in series [1] (lung) is at least 2.2 µM. Moreover, the “Concentration in plasma within the first 4 h” value in [1] (plasma) was at least 2.2 µM. Besides, the “Plasma stability t1/2 Mouse” value in series [2] (1 μmol/L, 80% CD-1 mouse plasma, 37 °C) was above 24 h. Besides, the figures for the EC50 in the series on SARS-CoV-2 [3] (setting [12]), with SARS-CoV-2 [4] and in the series on SARS-CoV-2 [6] (setting [12]) were 0.62 µM, 0.87 µM and 0.47 µM, respectively. The figures for the EC90 in the series with SARS-CoV-2 [3] (setting [13]) and with SARS-CoV-2 [6] (setting [13]) were 1.34 µM and 0.71 µM, respectively. For the same molecule, the MRT is 1.7 h in series [5] (setting [14]) and 4.2 h in series [5] (setting [15]). The figures for the Tmax in series [5] (setting [14]) and in series [5] (setting [15]) were 0.083 h and 1 h, respectively. For the same molecule, the Vd in series [5] (setting [14]) came to 4.2 L/kg. The molecule further gave a clearance in [5] (setting [14]) of 1.2 L/h/kg. Besides, the half-life in [5] (setting [14]) is 2.5 h; in series [5] (setting [15]), 2.9 h. Further, the AUC in series [5] (male, CD-1, mouse, plasma, iv, 5 mg/kg, AUC0‒t, iv 5 mg/kg, CD-1 mice) was found to be 14.8 µM·h; in [5] (male, CD-1, mouse, plasma, iv, 5 mg/kg, AUC0‒∞, iv 5 mg/kg, CD-1 mice), 14.8 µM·h; in [5] (male, CD-1, mouse, plasma, po, 10 mg/kg, AUC0‒t, po 10 mg/kg, CD-1 mice), 16.8 µM·h; in series [5] (male, CD-1, mouse, plasma, po, 10 mg/kg, AUC0‒∞, po 10 mg/kg, CD-1 mice), 16.8 µM·h. The Cmax amounted to 11.6 µM in series [5] (male, CD-1, mouse, plasma, iv, 5 mg/kg, Cmax, iv 5 mg/kg, CD-1 mice) and 3.28 µM in series [5] (po 10 mg/kg, CD-1 mice, plasma, 10 mg/kg). In [5] (po 10 mg/kg, CD-1 mice), the “CL (clearance)” value is reported as 2.0 L/h/kg. Moreover, in series [5] (po 10 mg/kg, CD-1 mice), the “V (volume of distribution)” value stood at 8.4 L/kg. In [5] (po 10 mg/kg, CD-1 mice, 0.25 to 2 h), the “Plasma level from 0.25 to 2 h” value was above 2 µM. Moreover, the results for the microsomal CLint at 1 μmol/L in [7] and in [10] were 1.9 ± 0.1 µL/min/mg and 1.7 ± 0.4 µL/min/mg, respectively. In [7] (with NADPH, 60 min), the “Remaining percentage at 60 min in HLMs” value was “over 91%”. Besides, in [8], the “Plasma stability t1/2 Human” value is above 24 h. In series [9], the “Substrate of major CYP enzymes” value is given as “not a substrate”. Besides, the “Remaining percentage at 60 min in MLMs” value in series [10] (with NADPH, 60 min) is on record as “over 91%”.
With `CCC(CC)COC(=O)[C@H](C)N[P@](=O)(OC[C@H]1O[C@@](C#N)(c2ccc3c(N)ncnn23)[C@H](O)[C@@H]1O)Oc1ccccc1` [RDV, Remdesivir], the half-life at 1 μmol/L in [2] (CD-1, mouse, plasma (80% in buffer), pH 7.4) was below 1 min. Moreover, the “Stability in CD-1 mouse plasma (in words)” value in series [2] (wild-type CD-1 mouse plasma) was “undetectable within seconds”. The “Substrate for CYP 2C8, 2D6 and 3A4” value in the series on CYP 2C8, 2D6 and 3A4 is on record as “substrate”. Also, the “Plasma half-life (t1/2)” value in series [11] is “about 1 h”. For the same molecule, in series [7] (HLMs, with NADPH/Cobi, 60 min), the “Remaining percentage of intact RDV at 60 min with NADPH/Cobi” value came to 38.5%. Besides, the “Remaining percentage of intact RDV at 60 min without NADPH” value in [7] (HLMs, without NADPH, 60 min) was determined as 26.1%. In addition, the microsomal CLint at 1 μmol/L was determined as 1260 ± 68.6 µL/min/mg in [7] and 1680 ± 130 µL/min/mg in [10]. The “Substrate of P-glycoprotein (P-gp)” value with P-glycoprotein (P-gp) was “substrate”. Further, the “Microsomal stability MLMs t1/2” value in [10] (with cofactor NADPH, 1 μmol/L compound, 0.5 mg/mL microsomal protein) was found to be 48 ± 6 s.

One may read the EC50 as the concentration giving half of the maximal effect. As usually defined, the EC90 is the concentration needed for an effect of 90%. A word on the MRT: it is a mean duration of stay, worked out from the concentration-time curve. What is called Tmax is the time from dosing to the highest level. Usually half-life stands for how long it takes for the measured level to halve. A lower half-life goes with fast loss. A word on the AUC: it is the area under the concentration-time curve, a measure of exposure. Low readings indicate low exposure, high ones high exposure. Usually Cmax stands for the maximum level reached in the sampled fluid or tissue. As usually defined, the microsomal CLint is the rate of metabolic loss divided by the concentration. Low values mean slow turnover, high ones rapid turnover.
